ChEMBL document CHEMBL3351280, “Exploration and pharmacokinetic profiling of phenylalanine based carbamates as novel substance p 1-7 analogues” (ACS Med Chem Lett, 2014)
Peptide text beside a SMILES is read from it.

How the values were obtained:
Cytochrome P450 2C9 = Cytochrome P450 2C9 (Homo sapiens, UniProt P11712); assay: Inhibition of CYP2C9 (unknown origin); assay type: ADME
Cytochrome P450 3A4 = Cytochrome P450 3A4 (Homo sapiens, UniProt P08684); assay: Inhibition of CYP3A4 (unknown origin); assay type: ADME
[1] = Intrinsic clearance in rat microsomes; assay type: ADME, Microsome
Hepatocyte = assay: Intrinsic clearance in rat hepatocytes; assay type: ADME, cell-based
[2] = Apparent permeability from apical to basolateral side in human Caco2 cells; assay type: ADME, cell-based; details: Caco-2
In short: (§1)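 Caco-2 monolayers; apparent permeability coefficients (Papp) calculated from transport rates in the apical-to-basolateral and basolateral-to-apical directions. Efflux ratio is Papp(b–a)/Papp(a–b). Values are given as mean ± SD.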

Brain = assay: Unbound brain volume of distribution in rat at 10 uM; assay type: ADME, tissue-based; details: in vivo
Cytochrome P450 1A2 = target: T1, Cytochrome P450 1A2 (Homo sapiens, UniProt P05177); assay: Inhibition of CYP1A2 (unknown origin); assay type: ADME
T1 sequence (P05177 whole entry): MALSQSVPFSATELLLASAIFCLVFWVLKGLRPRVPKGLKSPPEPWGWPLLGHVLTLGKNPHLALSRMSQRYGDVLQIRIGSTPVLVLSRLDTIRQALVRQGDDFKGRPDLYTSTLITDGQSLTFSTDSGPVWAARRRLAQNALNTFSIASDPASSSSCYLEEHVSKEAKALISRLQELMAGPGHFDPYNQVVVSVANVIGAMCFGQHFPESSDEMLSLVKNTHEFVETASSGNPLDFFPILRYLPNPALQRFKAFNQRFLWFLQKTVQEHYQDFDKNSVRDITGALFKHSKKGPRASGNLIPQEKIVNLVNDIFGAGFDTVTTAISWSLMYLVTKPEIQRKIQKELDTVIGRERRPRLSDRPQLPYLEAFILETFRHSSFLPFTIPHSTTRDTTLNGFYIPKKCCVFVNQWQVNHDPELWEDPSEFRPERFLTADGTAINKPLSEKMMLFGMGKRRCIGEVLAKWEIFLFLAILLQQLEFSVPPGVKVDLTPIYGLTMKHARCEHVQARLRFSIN

[3] = Fraction unbound in rat plasma at 10 uM; assay type: ADME, cell-free
[4] = Intrinsic clearance in human microsomes; assay type: ADME, Microsome
[5] = Efflux ratio of apparent permeability from basolateral to apical side to apical to basolateral side of human Caco2 cells; assay type: ADME, cell-based; details: Caco-2; in short: as §1
[6] = Fraction unbound in human plasma at 10 uM; assay type: ADME, cell-free
In short: (§2)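 Human plasma protein binding was measured by equilibrium dialysis. The read-outs were fraction unbound and mass recovery.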

Cytochrome P450 2D6 = Cytochrome P450 2D6 (Homo sapiens, UniProt P10635); assay: Inhibition of CYP2D6 (unknown origin); assay type: ADME
Plasma [7] = assay: Drug recovery in rat plasma at 10 uM; assay type: ADME, cell-free
[8] = Drug recovery in rat brain at 10 uM; assay type: ADME, tissue-based; details: read-out: Drug recovery
[9] = Fraction unbound in rat brain at 10 uM; assay type: ADME, tissue-based
Plasma [10] = assay: Drug recovery in human plasma at 10 uM; assay type: ADME, cell-free; in short: as §2
[11] = Half life in rat plasma at 25 uM; assay type: ADME, cell-free
in vitro [12] = details: human, Caco-2
in vitro [13] = details: human, Caco-2; remark: listed apart in the source
in vitro [14] = details: human, Caco-2; remark: listed apart in the source
[15] = Drug uptake in CHOK1 cells at 25 uM; assay type: ADME, cell-based, Cricetulus griseus; details: chinese hamster, cho-k1, 25 µM
PepT1 = assay: in vitro; details: chinese hamster, CHO-PepT1 cells and CHO-K1 cells
[16] = Half life in human plasma at 25 uM; assay type: ADME, cell-free
[17] = Intrinsic clearance in human liver microsomes at 25 uM; assay type: ADME; details: read-out: CLH
[18] = target: T2, Solute carrier family 15 member 1 (Homo sapiens, UniProt P46059); assay: Drug uptake in CHO-PepT1 cells expressing PepT1 (unknown origin) assessed as transporter mediated uptake at 25 uM; assay type: ADME, cell-based, Cricetulus griseus; details: chinese hamster, cho-pept1, 25 µM
T2 sequence (P46059 whole entry): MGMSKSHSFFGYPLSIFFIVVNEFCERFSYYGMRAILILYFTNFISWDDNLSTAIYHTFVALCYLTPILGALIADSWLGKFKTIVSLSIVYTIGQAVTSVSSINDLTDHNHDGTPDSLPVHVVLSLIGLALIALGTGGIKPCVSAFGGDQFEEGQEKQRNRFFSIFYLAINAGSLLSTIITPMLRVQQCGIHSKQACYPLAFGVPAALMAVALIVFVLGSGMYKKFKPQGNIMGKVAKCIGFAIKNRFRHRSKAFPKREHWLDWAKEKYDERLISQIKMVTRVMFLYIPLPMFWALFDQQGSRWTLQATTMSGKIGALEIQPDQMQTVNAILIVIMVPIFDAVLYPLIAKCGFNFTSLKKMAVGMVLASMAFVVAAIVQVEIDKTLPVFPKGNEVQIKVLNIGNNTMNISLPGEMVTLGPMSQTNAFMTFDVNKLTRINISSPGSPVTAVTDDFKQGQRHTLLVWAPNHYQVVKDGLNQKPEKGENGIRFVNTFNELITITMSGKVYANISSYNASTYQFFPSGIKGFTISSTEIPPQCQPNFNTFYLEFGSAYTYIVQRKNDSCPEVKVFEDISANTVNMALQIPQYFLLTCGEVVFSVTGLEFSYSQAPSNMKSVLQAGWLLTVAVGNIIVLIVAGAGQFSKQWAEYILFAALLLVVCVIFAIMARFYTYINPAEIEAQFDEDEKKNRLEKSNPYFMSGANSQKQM

[19] = Drug uptake in CHOK1 cells at 100 uM; assay type: ADME, cell-based, Cricetulus griseus; details: chinese hamster, cho-k1, 100 µM
In short: (§3)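 Uptake was measured in CHO-PepT1 cells, which are stably transfected with PepT1, and in CHO-K1 cells as the control. It is expressed as pmol/mg protein/min. […] A PepT1/K1 uptake ratio above 1 was taken to indicate a PepT1 substrate. Values are mean ± SD.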

[20] = Apparent permeability from apical to basolateral side in human Caco2 cells at 100 uM; assay type: ADME, cell-based; details: Caco-2
In short: as §1, with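 “Papp(b–a)/Papp(a–b). The test concentration was 100 μM, or 25 μM for poorly soluble compounds after further dilution.” for “Papp(b–a)/Papp(a–b).”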

[21] = Half life in human plasma at 100 uM; assay type: ADME, cell-free
[22] = target: T2, Solute carrier family 15 member 1; assay: Drug uptake in CHO-PepT1 cells expressing PepT1 (unknown origin) assessed as transporter mediated uptake at 100 uM; assay type: ADME, cell-based, Cricetulus griseus; details: chinese hamster, cho-pept1, 100 µM; in short: as §3
[23] = Half life in rat plasma at 100 uM; assay type: ADME, cell-free
[24] = Apparent permeability from basolateral to apical side in human Caco2 cells at 100 uM; assay type: ADME, cell-based; details: Caco-2
In short: as §1, with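 “Papp(b–a)/Papp(a–b). The test concentration was 100 μM, or 25 μM for poorly soluble compounds after further dilution.” for “Papp(b–a)/Papp(a–b).”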

[25] = Intrinsic clearance in human liver microsomes at 100 uM; assay type: ADME; details: read-out: CLH

Cytochrome P450 3A4, sequence (P08684 whole entry): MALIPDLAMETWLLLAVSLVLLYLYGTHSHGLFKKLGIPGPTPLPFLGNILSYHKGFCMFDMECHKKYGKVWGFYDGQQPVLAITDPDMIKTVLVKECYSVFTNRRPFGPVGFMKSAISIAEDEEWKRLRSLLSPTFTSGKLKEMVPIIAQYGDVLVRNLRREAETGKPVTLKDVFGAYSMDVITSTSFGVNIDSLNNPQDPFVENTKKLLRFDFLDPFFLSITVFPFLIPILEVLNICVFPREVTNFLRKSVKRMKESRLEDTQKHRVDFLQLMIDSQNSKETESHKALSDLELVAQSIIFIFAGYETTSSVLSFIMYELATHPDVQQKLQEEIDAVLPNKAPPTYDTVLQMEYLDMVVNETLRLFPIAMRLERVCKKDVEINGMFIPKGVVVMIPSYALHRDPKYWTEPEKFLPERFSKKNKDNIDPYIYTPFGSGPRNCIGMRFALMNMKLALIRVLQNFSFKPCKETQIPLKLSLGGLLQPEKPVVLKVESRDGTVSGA
Cytochrome P450 2D6, sequence (P10635 whole entry): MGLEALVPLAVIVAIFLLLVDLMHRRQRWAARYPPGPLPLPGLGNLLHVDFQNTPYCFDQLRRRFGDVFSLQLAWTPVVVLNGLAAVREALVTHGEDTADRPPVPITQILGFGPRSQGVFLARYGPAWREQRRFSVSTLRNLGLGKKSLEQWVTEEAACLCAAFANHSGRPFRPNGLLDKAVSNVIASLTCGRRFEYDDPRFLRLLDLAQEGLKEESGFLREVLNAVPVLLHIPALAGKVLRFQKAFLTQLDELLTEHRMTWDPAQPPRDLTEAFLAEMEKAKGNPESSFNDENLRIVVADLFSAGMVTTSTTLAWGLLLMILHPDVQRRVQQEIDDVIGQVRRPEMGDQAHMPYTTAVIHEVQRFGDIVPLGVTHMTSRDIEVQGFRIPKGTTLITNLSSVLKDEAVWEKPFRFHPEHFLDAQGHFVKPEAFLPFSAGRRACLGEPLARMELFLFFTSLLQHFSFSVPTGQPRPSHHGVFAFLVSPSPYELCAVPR
Cytochrome P450 2C9, sequence (P11712 whole entry): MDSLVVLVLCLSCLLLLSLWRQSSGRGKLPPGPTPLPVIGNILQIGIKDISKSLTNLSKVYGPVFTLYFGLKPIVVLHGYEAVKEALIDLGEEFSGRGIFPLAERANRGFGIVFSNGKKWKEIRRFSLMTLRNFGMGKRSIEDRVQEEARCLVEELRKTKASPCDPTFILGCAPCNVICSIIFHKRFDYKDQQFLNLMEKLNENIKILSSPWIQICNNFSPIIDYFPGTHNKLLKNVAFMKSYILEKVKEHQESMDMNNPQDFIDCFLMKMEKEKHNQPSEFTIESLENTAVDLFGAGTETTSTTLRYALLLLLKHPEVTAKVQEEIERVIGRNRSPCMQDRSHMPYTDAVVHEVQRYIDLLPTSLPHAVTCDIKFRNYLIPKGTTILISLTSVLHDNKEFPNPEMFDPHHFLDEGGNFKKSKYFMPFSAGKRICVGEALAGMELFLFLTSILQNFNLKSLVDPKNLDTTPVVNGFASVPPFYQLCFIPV

| SMILES | Drug recovery (Plasma [7]) | Drug recovery (Plasma [10]) | half-life at 25 µM [11] | Papp A→B at 25 µM (in vitro [12]) | Papp B→A at 25 µM (in vitro [13]) | Drug uptake [15] | half-life at 25 µM [16] | microsomal CLint at 25 µM [17] | Drug uptake [18] | other results |
| --- | --- | --- | --- | --- | --- | --- | --- | --- | --- | --- |
| NC(=O)[C@H](Cc1ccccc1)NC(=O)OCc1ccccc1 | > 70% | > 65% |  |  |  |  |  |  |  | INH (Cytochrome P450 2C9): > 20 µM; INH (Cytochrome P450 3A4): > 20 µM; microsomal CLint [1]: 21.2 µL/min/mg; CLH (Hepatocyte): 39.4 µL/min/mg; Papp A→B [2]: 31 ×10⁻⁶ cm/s; Vdu (Brain): 6 mL/g; INH (Cytochrome P450 1A2): > 20 µM; fraction unbound at 10 µM [3]: 0.18; microsomal CLint [4]: 22.6 µL/min/mg; efflux ratio [5]: 1; fraction unbound at 10 µM [6]: 0.19; INH (Cytochrome P450 2D6): > 20 µM; recovery at 10 µM [8]: > 95%; fraction unbound at 10 µM [9]: 0.17 |
| NC(=O)[C@@H]1[C@H](c2ccccc2)CCN1C(=O)[C@@H](N)Cc1ccccc1 | > 95% | > 95% |  |  |  |  |  |  |  | Vdu (Brain): 3.4 mL/g; recovery at 10 µM [8]: > 95% |
| N#CNC(=O)[C@H](Cc1ccccc1)NC(=O)OCc1ccccc1 |  |  | 8.7 h | 52 ×10⁻⁶ cm/s | 62 ×10⁻⁶ cm/s | 4 pmol/min/mg | 6.6 h | 11 µL/min/mg | 4 pmol/min/mg | efflux ratio at 25 µM (in vitro [14]): 1.2; uptake ratio at 25 µM (PepT1): 1 |
| CS(=O)(=O)NC(=O)[C@H](Cc1ccccc1)NC(=O)OCc1ccccc1 |  |  |  |  |  |  |  |  |  | Drug uptake [19]: 77 pmol/min/mg; Papp A→B at 100 µM [20]: 6 ×10⁻⁶ cm/s; half-life at 100 µM [21]: 26.7 h; Drug uptake [22]: 90 pmol/min/mg; half-life at 100 µM [23]: 6.9 h; Papp B→A at 100 µM [24]: 3 ×10⁻⁶ cm/s; microsomal CLint at 100 µM [25]: 17 µL/min/mg |
| O=C(N[C@@H](Cc1ccccc1)C(=O)NO)OCc1ccccc1 |  |  | 0.06 h | 60 ×10⁻⁶ cm/s | 45 ×10⁻⁶ cm/s | 4 pmol/min/mg | 7.9 h | 23 µL/min/mg | 5 pmol/min/mg |  |
| O=C(N[C@@H](Cc1ccccc1)C(=O)NNC(=O)c1ccccc1)OCc1ccccc1 |  |  | 0.31 h | 11 ×10⁻⁶ cm/s | 14 ×10⁻⁶ cm/s | 156 pmol/min/mg | 9.9 h | 65 µL/min/mg | 127 pmol/min/mg | efflux ratio at 25 µM (in vitro [14]): 1.3; uptake ratio at 25 µM (PepT1): 0.8 |
| O=C(N[C@@H](Cc1ccccc1)c1nnc(-c2ccccc2)o1)OCc1ccccc1 |  |  | 8.7 h |  |  | 1128 pmol/min/mg | 11.2 h | 287 µL/min/mg | 1082 pmol/min/mg |  |
| NC(=O)[C@H](Cc1ccccc1)NC(=O)[C@@H](N)Cc1ccccc1 (H-Phe-Phe-NH2) | 1% | 22% |  |  |  |  |  |  |  | microsomal CLint [1]: 103 µL/min/mg; microsomal CLint [4]: 97.3 µL/min/mg |
